# Measured values as given in ChEMBL document CHEMBL4765399, “Design, synthesis, and biological evaluation of 5-((8-methoxy-2-methylquinolin-4-yl)amino)-1H-indole-2-carbohydrazide derivatives as novel Nur77 modulators” (Eur J Med Chem, 2020).
# Activity calls are given as the source filed them. The rule behind the calls is not given here.
# Key:
# HepG2 [1] = assay: Upregulation of Nur77 expression in human HepG2 cells at 2 uM measured after 1 to 6 hrs by western blot analysis; assay type: functional, cell-based; details: time 1-6 hrs
# Procedure, shortened: (§1)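 HepG2, QGY-7703 and SMMC-7721 cells treated with the indicated concentrations for 6 h. HepG2 also given 2.0 µM over a time course. Lysis in RIPA with protease and phosphatase inhibitors; 40-80 µg protein by SDS-PAGE, nitrocellulose transfer. Membranes blocked with 5% milk, primary antibody overnight, HRP secondary, chemiluminescence. GAPDH as loading control.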
# HepG2 [2] = assay: Induction of autophagy in Nur77 knockout human HepG2 cells assessed as increase in GFP-LC3 puncta formation at 2 uM after 6 hrs by fluorescence microscopic method; assay type: functional, cell-based
# Procedure, shortened: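 HepG2, or HepG2 and shNur77 HepG2, transfected with GFP-LC3, then given vehicle or 2.0 µM for 6 h; GFP-LC3 puncta visualised by fluorescence microscopy alongside phase-contrast images.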
# HepG2 [3] = assay: Induction of autophagy in human HepG2 cells assessed as p62 degradation by western blot analysis; assay type: functional, cell-based
# QGY-7703 [4] = assay: Upregulation of Nur77 expression in human QGY-7703 cells incubated for 6 hrs by Western blot analysis; assay type: functional, cell-based; details: dose 0.5-2 µM; procedure, shortened: as §1
# HepG2 [5] = assay: Disruption of mitochondrial membrane potential in human HepG2 cells transfected with shNur77 assessed as red fluorescence intensity at 2 uM incubated for 12 hrs by JC-1 staining based flow cytometry (reference value: 21319 units); assay type: functional
# HepG2 [6] = assay: Upregulation of Nur77 expression in human HepG2 cells pretreated with nuclear export inhibitor, LMB followed by incubation with compound for 12 hrs by western blot analysis; assay type: functional, cell-based
# HepG2 [7] = assay: Induction of apoptosis in human HepG2 cells transfected with shRNA assessed as necrotic cells at 2 uM incubated for 12 hrs by Annexin V-FITC/PI staining based flow cytometry (reference value: 0.15%); assay type: functional
# SMMC-7721 = assay: Induction of apoptosis in human SMMC-7721 cells assessed as increase in cleaved PARP level at 0.5 to 2 uM incubated for 12 hrs by Western blot analysis; assay type: functional, cell-based; details: dose 0.5-2 µM
# Procedure, shortened: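 QGY-7703 (RPMI 1640, 10% FBS) and SMMC-7721 (DMEM) cells at 37 °C, 5% CO2, treated with graded concentrations for 12 h. RIPA lysates (40-80 µg protein) run on SDS-PAGE, transferred to nitrocellulose, immunoblotted for cleaved PARP; chemiluminescence read-out.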
# L02 = assay: Cytotoxicity against human L02 cells assessed as reduction in cell viability incubated for 48 hrs by MTT assay; assay type: cell-based; details: L02, 48 h
# Procedure, shortened: (§2)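 MTT assay after 48 h exposure at six concentrations, range chosen by cytotoxicity. Inhibition = (ODcontrol − ODtest)/ODcontrol × 100%; IC50 is the concentration halving OD versus untreated cells. Means ± SD of three independent determinations. HepG2 and SMMC-7721 grown in DMEM, QGY-7703 and LO2 in RPMI 1640, with 10% FBS at 37 °C.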
# HepG2 [8] = assay: Induction of apoptosis in human HepG2 cells assessed as cleaved PARP expression at 2 uM pretreated with ER stress inhibitor, 4-PBA for 2 hrs followed by incubation with compound for 12 hrs by Western blot analysis; assay type: functional, cell-based
# Procedure, shortened: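 HepG2 cells grown to confluence were pretreated 2 h with 2 mM 3-MA (autophagy inhibitor) or 2 mM 4-PBA (ER stress inhibitor), then exposed to compound for 12 h. Proteins (40–80 µg, RIPA lysate) were resolved by SDS-PAGE and blotted for PARP, cleaved caspase-3/-9, Bcl-2 and Bax, with chemiluminescent detection.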
# HepG2 [9] = assay: Disruption of mitochondrial membrane potential in human HepG2 cells assessed as green fluorescence intensity at 2 uM incubated for 12 hrs by JC-1 staining based flow cytometry (reference value: 41669 units); assay type: functional
# QGY-7703 [10] = assay: Antiproliferative activity against human QGY-7703 cells assessed as reduction in cell viability incubated for 48 hrs by MTT assay; assay type: functional, cell-based; details: QGY-7703, 48 h; procedure, shortened: as §2
# HepG2 [11] = assay: Induction of autophagy in Nur77 knockout human HepG2 cells assessed as increase in Beclin 1 expression at 2 uM measured after 6 to 12 hrs by Western blot analysis; assay type: functional, cell-based; details: time 6-12 hrs
# Procedure, shortened: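 Scrambled-control and shNur77 HepG2 given DMSO or 2.0 µM for 6 or 12 h; immunoblotting of RIPA lysates for LC3, Beclin1 and Nur77 after SDS-PAGE and nitrocellulose transfer, chemiluminescent detection.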
smiles,measurement,setting,value
COc1cccc2c(Nc3ccc4[nH]c(C(=O)N/N=C/c5ccc(SC)cc5)cc4c3)cc(C)nc12,Activity,HepG2 [1],Active
same,Activity,HepG2 [2],inactive
same,Activity,HepG2 [3],inactive
same,Activity,QGY-7703 [4],Dose-dependent effect
same,Activity,HepG2 [5],18938 U
same,Activity,HepG2 [6],Active
same,Activity,HepG2 [7],0.16%
same,Activity,SMMC-7721,Dose-dependent effect
same,IC50,L02,> 20 µM
same,Activity,HepG2 [8],inactive
same,Activity,HepG2 [9],71731 U
same,IC50,QGY-7703 [10],890 nM
same,Activity,HepG2 [11],Active
